Activity and inhibition data for eight compounds are collected here from ChEMBL document CHEMBL1154919, “Synthesis and biological evaluation of 12-aminoacylphorboids” (J Nat Prod, 2010).

Activity calls are given as the source filed them. The rule behind the calls is not given here.

Assay [1] has as its target Protein kinase C alpha type (Homo sapiens) (UniProt P17252). The assay is described as follows: Activation of PKCalpha assessed as [32P] incorporation after 10 mins by scintillation counting.
The subject of assay [2] is Human immunodeficiency virus 1. Nature of the assay: Activation of latent recombinant HIV1 LTR-GFP gene expression infected in human Jurkat LAT-GFP cells assessed as GFP positive cells at 10 uM after 6 hrs by flow cytometry. It is filed as functional, organism-based. Put shortly:
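Jurkat-derived clone latently infected with recombinant virus carrying GFP under HIV-LTR promoter, exposed to compound for 6 h. Histograms shown are one of three independent experiments.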
In general terms: In flow cytometry, cells or beads pass a laser one at a time.

The target of assay [3] is Protein kinase C delta type (Homo sapiens) (UniProt Q05655). Nature of the assay: Activation of PKCdelta assessed as [32P] incorporation after 10 mins by scintillation counting.
Protein kinase C delta type (Homo sapiens), sequence (Q05655 whole entry, looked up): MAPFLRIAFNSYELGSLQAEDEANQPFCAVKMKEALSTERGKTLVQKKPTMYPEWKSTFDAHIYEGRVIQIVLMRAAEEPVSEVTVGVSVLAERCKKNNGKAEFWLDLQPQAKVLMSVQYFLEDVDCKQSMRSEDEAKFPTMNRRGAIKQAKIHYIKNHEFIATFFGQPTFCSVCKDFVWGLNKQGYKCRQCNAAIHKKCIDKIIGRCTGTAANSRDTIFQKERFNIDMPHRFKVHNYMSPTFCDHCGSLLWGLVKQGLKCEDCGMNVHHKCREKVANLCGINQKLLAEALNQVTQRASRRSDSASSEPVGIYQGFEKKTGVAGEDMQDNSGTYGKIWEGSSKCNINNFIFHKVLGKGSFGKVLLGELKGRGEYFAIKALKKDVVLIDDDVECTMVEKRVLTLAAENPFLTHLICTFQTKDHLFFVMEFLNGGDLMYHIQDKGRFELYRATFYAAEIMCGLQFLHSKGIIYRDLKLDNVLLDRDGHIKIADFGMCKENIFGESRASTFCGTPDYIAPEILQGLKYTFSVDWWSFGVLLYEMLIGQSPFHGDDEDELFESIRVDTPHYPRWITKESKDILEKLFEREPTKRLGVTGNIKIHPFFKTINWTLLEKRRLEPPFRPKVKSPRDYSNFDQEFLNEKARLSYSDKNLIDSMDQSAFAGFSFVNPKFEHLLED
For assay [4] the target is unchanged. Nature of the assay: Activation of PKCdelta in human Jurkat cells assessed as enzyme phosphorylation at 1 uM after 15 mins by Western blotting. It is filed as cell-based. An outline of the steps:
(§1)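 Jurkat LAT-GFP cells (10^6 cells/ml) exposed for 15 min to compound (increasing concentrations) or TPA 1 µM. Lysed in HEPES pH 8.0 buffer with 0.5% NP-40 and protease/phosphatase inhibitors. 30 µg protein run on 10% SDS-PAGE, blotted to nitrocellulose, probed with anti-phospho-PKCδ (Thr505) and anti-panPKC, ECL detection.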
On the technique in general: In western blotting, separated proteins are transferred to a membrane and probed.

In assay [5] the test system is Human immunodeficiency virus 1. Nature of the assay: Activation of latent recombinant HIV1 LTR-GFP gene expression infected in human Jurkat LAT-GFP cells assessed as GFP positive cells after 6 hrs by flow cytometry relative to control. The class given is functional, organism-based. An outline of the steps: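 Jurkat-derived clone latently carrying recombinant virus with GFP under the HIV-LTR promoter, stimulated with compound at the indicated concentrations for 6 h.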

Assay [6] concerns Human immunodeficiency virus 1. The assay is described as follows: Activation of latent recombinant HIV1 LTR-GFP gene expression infected in human Jurkat LAT-GFP cells assessed as GFP level at 10 uM after 6 hrs by flow cytometry in presence of PKCinhibitor G06976 pretreated for 30 mins. The class given is functional, organism-based. Put shortly:
(§2)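 Jurkat LAT-GFP cells (latent HIV-LTR-driven GFP clone) pretreated 30 min with PKC inhibitor (1 µM), then stimulated with compound at 10 µM for 6 h.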

Assay [7] concerns the target Protein kinase C delta type (Homo sapiens) (UniProt Q05655). Nature of the assay: Activation of PKCdelta in human Jurkat cells assessed as enzyme phosphorylation after 15 mins by Western blotting. It is filed as cell-based. An outline of the steps:
as §1

The test system of assay [8] is Human immunodeficiency virus 1. The assay is described as follows: Activation of latent recombinant HIV1 LTR-GFP gene expression infected in human Jurkat LAT-GFP cells assessed as GFP level at 10 uM after 6 hrs by flow cytometry in presence of pan-PKC inhibitor G06983 pretreated for 30 mins. It is filed as functional, organism-based. Put shortly:
as §2

The target of assay [9] is T1, Prostaglandin G/H synthase 2 (Rattus norvegicus) (UniProt P35355).
T1 sequence (whole entry): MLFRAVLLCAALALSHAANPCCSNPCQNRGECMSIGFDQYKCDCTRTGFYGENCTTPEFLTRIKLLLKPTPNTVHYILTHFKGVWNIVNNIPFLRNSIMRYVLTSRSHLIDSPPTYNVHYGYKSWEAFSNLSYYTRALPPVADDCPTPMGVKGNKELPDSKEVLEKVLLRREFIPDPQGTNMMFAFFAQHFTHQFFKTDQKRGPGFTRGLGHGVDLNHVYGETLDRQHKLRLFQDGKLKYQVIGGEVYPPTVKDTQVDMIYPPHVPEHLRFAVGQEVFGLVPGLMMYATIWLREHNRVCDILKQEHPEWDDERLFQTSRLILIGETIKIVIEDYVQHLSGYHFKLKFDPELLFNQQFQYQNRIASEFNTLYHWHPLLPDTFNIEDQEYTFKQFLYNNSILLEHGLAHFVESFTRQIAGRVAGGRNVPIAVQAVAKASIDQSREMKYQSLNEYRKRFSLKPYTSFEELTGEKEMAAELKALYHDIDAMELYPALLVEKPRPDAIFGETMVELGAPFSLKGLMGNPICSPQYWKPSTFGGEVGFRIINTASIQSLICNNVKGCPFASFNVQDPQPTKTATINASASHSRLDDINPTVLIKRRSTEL
The assay is described as follows: Inhibition of COX2 in LPS-stimulated rat microglia assessed as PGE2 release after 24 hrs by enzyme immunoassay.

Assay [10] concerns the target T1, Prostaglandin G/H synthase 2 (Rattus norvegicus). Nature of the assay: Inhibition of COX2 in LPS-stimulated rat microglia after 24 hrs by immunoblotting.

Regarding `CC(=O)O[C@@]12[C@H](OC(=O)CN(C)C)[C@@H](C)[C@]3(O)[C@@H]4C=C(C)C(=O)[C@@H]4CC(CO)=C[C@H]3[C@@H]1C2(C)C`, the result in assay [1], in [2] and in [3] was inactive.

Consider `CCCCCCCCCCCCCC(=O)O[C@@H]1[C@@H](C)[C@]2(O)[C@@H]3C=C(C)C(=O)[C@@]3(O)[C@H](O)C(CO)=C[C@H]2[C@@H]2C(C)(C)[C@]12OC(C)=O`, for which, in assay [4], the result was Active.

As to `CCCCCCCCCCCCCC(=O)O[C@@H]1[C@@H](C)[C@@]2(O)[C@@H](C=C(CO)C[C@]3(O)C(=O)C(C)=C[C@@H]23)[C@@H]2C(C)(C)[C@]12OC(C)=O`, the outcome in [5] was Active.

As for `CC(=O)O[C@@]12[C@H](OC(=O)[C@@H](N)C(C)C)[C@@H](C)[C@]3(O)[C@@H]4C=C(C)C(=O)[C@@H]4CC(CO)=C[C@H]3[C@@H]1C2(C)C`, the outcome in assay [2] was inactive.

For the compound `CC(=O)O[C@@]12[C@H](OC(=O)[C@H](N)C(C)C)[C@@H](C)[C@]3(O)[C@@H]4C=C(C)C(=O)[C@@H]4CC(CO)=C[C@H]3[C@@H]1C2(C)C`, the outcome in [2] was inactive.

As to `CC(=O)O[C@@]12[C@H](OC(=O)[C@H](C(C)C)N(C)C)[C@@H](C)[C@]3(O)[C@@H]4C=C(C)C(=O)[C@@H]4CC(CO)=C[C@H]3[C@@H]1C2(C)C`, the outcome in assay [6], in assay [7], in assay [2] and in assay [8] was Active. For the same compound, the Activity entry in [1] and in assay [3] was “Dose-dependent effect” in each case.

Regarding `CC(=O)O[C@@]12[C@H](OC(=O)[C@@H](C(C)C)N(C)C)[C@@H](C)[C@]3(O)[C@@H]4C=C(C)C(=O)[C@@H]4CC(CO)=C[C@H]3[C@@H]1C2(C)C`, in assay [9], the outcome was inactive. Also, the result in [6], in assay [2] and in assay [8] was Active. Moreover, the inhibition entry in [10] is “Active”.

`CN[C@H](C(=O)O[C@@H]1[C@@H](C)[C@]2(O)[C@@H]3C=C(C)C(=O)[C@@H]3CC(CO)=C[C@H]2[C@@H]2C(C)(C)[C@]12OC(C)=O)C(C)C`: the result in assay [2] was inactive.
